Experimental findings from ChEMBL document CHEMBL1150669, “Isolation and characterization of novel oligosaccharides related to Ziracin” (2002) are described below.

Holding throughout (format): functional
In experiment [1] the test system is Staphylococcus aureus. The experiment in a line: Antimicrobial activity against Staphylococcus aureus at 20 ug/8 mm disk at pH 8 by agar diffusion method. In outline:
(§1)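 Agar disk diffusion against S. aureus. Samples dissolved at 1 mg/mL in CH2Cl2/MeOH (95:5 v/v), plus a 10-fold dilution in the same vehicle; 20 µL of each applied to 8 mm paper disks and air-dried 30 min. Disks placed on S. aureus-seeded agar at pH 7 and pH 8, incubated overnight at 35 °C. Read-out: inhibition zone diameter (mm).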
In general terms: Agar diffusion results depend on both activity and mobility in agar.

Experiment [2] deals with Staphylococcus aureus. Briefly: Antimicrobial activity against Staphylococcus aureus at 2 ug/8 mm disk at pH 8 by agar diffusion method. In a few lines:
as §1

For experiment [3], the system named is Staphylococcus aureus. Briefly: Antimicrobial activity against Staphylococcus aureus at 20 ug/8 mm disk at pH 7 by agar diffusion method. In outline:
as §1

For experiment [4], the system named is Staphylococcus aureus. Briefly: Antimicrobial activity against Staphylococcus aureus at 2 ug/8 mm disk at pH 7 by agar diffusion method. In outline: as §1

Take `COC[C@H]1O[C@@H](O[C@@H]2OC[C@@H]3O[C@@]4(OC[C@@H](OC(=O)c5c(C)cc(O)cc5O)[C@H](OC=O)[C@H]4O)O[C@H]3[C@H]2O)[C@@H](OC)[C@@H](O)[C@@H]1O[C@@H]1O[C@H](C)[C@H](OC)[C@H](O[C@@H]2O[C@H](C)[C@H]3O[C@]4(C[C@@H](O)[C@H](O[C@H]5C[C@@H](O[C@H]6C[C@](C)([N+](=O)[O-])[C@@H](OC)[C@H](C)O6)[C@H](OC(=O)c6c(C)c(Cl)c(O)c(Cl)c6OC)[C@@H](C)O5)[C@@H](C)O4)O[C@]3(C)[C@@H]2O)[C@H]1O`: the “inhibition zone (IZ)” value came out at 18 mm with Staphylococcus aureus [1], 15 mm in the experiment on Staphylococcus aureus [2], 21 mm with Staphylococcus aureus [3] and 17 mm with Staphylococcus aureus [4].
The corresponding values for `COC[C@H]1O[C@@H](O[C@@H]2OC[C@@H]3O[C@@]4(OC[C@@H](OC(=O)c5c(C)cc(O)cc5O)[C@@H]5OCO[C@H]54)O[C@H]3[C@H]2O)[C@@H](OC)[C@@H](O)[C@@H]1O[C@@H]1O[C@H](C)[C@H](OC)[C@H](O[C@@H]2O[C@H](C)[C@H]3O[C@]4(C[C@@H](O)[C@H](O[C@H]5C[C@@H](O[C@H]6C[C@](C)([N+](=O)[O-])[C@@H](OC)[C@H](C)O6)[C@H](OC(=O)c6c(C)cc(O)c(Cl)c6OC)[C@@H](C)O5)[C@@H](C)O4)O[C@]3(C)[C@@H]2O)[C@H]1O` are 17 mm, 16 mm, 20 mm and 17 mm.
Consider `COC[C@H]1O[C@@H](O[C@@H]2OC[C@@H]3O[C@@]4(OC[C@@H](OC(=O)c5c(C)cc(O)cc5O)[C@@H]5OCO[C@H]54)O[C@H]3[C@H]2O)[C@@H](OC)[C@@H](O)[C@@H]1O[C@@H]1O[C@H](C)[C@H](OC)[C@H](O[C@@H]2O[C@H](C)[C@H]3O[C@]4(C[C@@H](O)[C@H](O[C@H]5C[C@@H](O[C@H]6C[C@](C)([N+](=O)[O-])[C@@H](O)[C@H](C)O6)[C@H](OC(=O)c6c(C)c(Cl)c(O)c(Cl)c6OC)[C@@H](C)O5)[C@@H](C)O4)O[C@]3(C)[C@@H]2O)[C@H]1O`, for which the “inhibition zone (IZ)” value in the experiment on Staphylococcus aureus [1] came to 20 mm; in the experiment with Staphylococcus aureus [2] it was 18 mm; in the experiment with Staphylococcus aureus [3] it was 23 mm; with Staphylococcus aureus [4], 20 mm.
For the molecule `COC[C@H]1O[C@@H](O[C@@H]2OC[C@@H]3O[C@@]4(OC[C@@H](OC(=O)c5c(C)cc(O)cc5O)[C@@H]5OCO[C@H]54)O[C@H]3[C@H]2O)[C@@H](OC)[C@@H](O)[C@@H]1O`, the “inhibition zone (IZ)” value with Staphylococcus aureus [1] amounted to 8 mm; with Staphylococcus aureus [2], 8 mm; in the experiment on Staphylococcus aureus [3], 10 mm; with Staphylococcus aureus [4], 8 mm.
With `COC[C@H]1O[C@@H](O[C@@H]2OC[C@@H]3O[C@@]4(OC[C@@H](OC(=O)c5c(C)cc(O)cc5O)[C@@H]5OCO[C@H]54)O[C@H]3[C@H]2O)[C@@H](OC)[C@@H](O)[C@@H]1O[C@@H]1O[C@H](C)[C@H](OC)[C@H](O[C@@H]2O[C@H](C)[C@H]3O[C@]4(C[C@@H](O)[C@H](O[C@H]5C[C@@H](O[C@H]6C[C@](C)([N+](=O)[O-])[C@@H](OC)[C@H](C)O6)[C@H](OC(=O)c6c(C)cc(O)c(Cl)c6O)[C@@H](C)O5)[C@@H](C)O4)O[C@]3(C)[C@@H]2O)[C@H]1O`, the “inhibition zone (IZ)” value is 18 mm in the experiment with Staphylococcus aureus [1], 16 mm in the experiment with Staphylococcus aureus [2], 22 mm with Staphylococcus aureus [3] and 17 mm with Staphylococcus aureus [4].
The corresponding values for `COC[C@H]1O[C@@H](O[C@@H]2OC[C@@H]3O[C@@]4(OC[C@@H](OC(=O)c5c(C)cc(O)cc5O)[C@@H]5OCO[C@H]54)O[C@H]3[C@H]2O)[C@@H](OC)[C@@H](O)[C@@H]1O[C@@H]1O[C@H](C)[C@H](OC)[C@H](O[C@@H]2O[C@H](C)[C@H]3O[C@]4(C[C@@H](O)[C@H](O[C@H]5C[C@@H](O[C@H]6C[C@](C)([N+](=O)[O-])[C@@H](OC)[C@H](C)O6)[C@H](OC(=O)c6c(C)c(Cl)c(O)c(Cl)c6OC)[C@@H](C)O5)[C@@H](C)O4)O[C@]3(C)[C@@H]2O)[C@H]1O` [EVERNIMICIN] are 21 mm, 19 mm, 26 mm and 23 mm.
